The record followed here is ChEMBL document CHEMBL1148331, “Aziridinyldinitrobenzamides: synthesis and structure-activity relationships for activation by E. coli nitroreductase” (J Med Chem, 2004).

Data set [1] concerns WiDr. As to the kind of experiment: Effective concentration of 10% cell survival for activators in WiDr MCL (multicellular layer) cocultures. The format is functional, Homo sapiens. The essentials: (§1)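 WiDr multicellular layers were grown on collagen-coated inserts for 6 days. Cocultures held 10% WiDr-NTRneo activators and 90% WiDr targets; the other layers held targets only. Layers were exposed to prodrug over a range of concentrations for 5 h at 37 °C, stirred, under 5% CO2/95% O2. Cells were plated clonogenically, with activators selected in 0.3 mg/mL G418. After 14 days, colonies of more than 50 cells were counted and the concentration giving 10% survival was derived.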

The test system of data set [2] is Mus musculus. The data set can be described thus: In vivo activity against WiDr-nitroreductase tumors in mice at a dose of 1000 (umol/kg); 1/7. The format is functional.
The test system of data set [3] is SK-OV-3. The data set can be described thus: Ratio of growth inhibition of NTR-transfected human ovarian cell line to that of parental cell line (IC50 (NTR-)/IC50 (NTR+). The format is functional. In a few lines: (§2)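 Log-phase cells were seeded in αMEM with 5% FBS at 50–800 cells/well and grown for 18 h. Prodrug was added from DMSO stock diluted in medium and left for 18 h, then washed out. Regrowth lasted 3 days for V79 and EMT6 lines and 4 days for WiDr and Skov3 lines. Cell density was read by sulforhodamine B staining. IC50 was interpolated as 50% of control absorbance on the same plate. Ratio = IC50 of parental (NTR-ve) line / IC50 of NTR-transfected line.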

Data set [4] concerns EMT6. As to the kind of experiment: Growth inhibitory potency against NTR-Transfected (nitroreductase) mouse mammary cell line known as EMT6-NTRpuro cell line. It is filed as functional, cell-based. The essentials: as §2
Data set [5] has as its system Mus musculus. As to the kind of experiment: In vivo activity against WiDr-nitroreductase tumors in mice at a dose of 1000 (umol/kg); 2/7. It is filed as functional.
Data set [6] can be described thus: Ratio of growth inhibition of NTR-transfected human colon cell line to that of parental cell line (IC50 (NTR-)/IC50 (NTR+). It is filed as functional. In a few lines:
as §2

The subject of data set [7] is V79. The data set can be described thus: Growth inhibitory potency against NTR-Transfected (nitroreductase) chinese hamster fibroblast known as V79-NTRpuro cell line. The format is functional, cell-based. The conditions noted are these: Cricetulus griseus. The essentials: as §2
In data set [8] the test system is V79. As to the kind of experiment: Effective concentration of 10% cell survival for targets in V79 MCL (multicellular layer) cocultures. The format is functional, Cricetulus griseus. In a few lines:
(§3)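 V79 multicellular layers were grown on collagen-coated microporous inserts for 3 days, stirred, under 5% CO2/air. Cocultures held 3% V79-NTRpuro activators and 97% V79oua targets; the other layers held targets only. Layers were exposed to prodrug over a concentration range for 5 h at 37 °C under 5% CO2/95% O2. Cells were then plated clonogenically in 1 mM ouabain (targets) or 15 µM puromycin (activators). After 6 days, colonies of more than 50 cells were counted and the concentration giving 10% survival was taken.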

Data set [9] deals with Mus musculus. The data set can be described thus: In vivo median growth delay against CD-1 nude mice bearing WiDr-nitroreductase tumors at a dose 1000 (umol/kg). It is filed as functional.
The test system of data set [10] is WiDr-NTR. The data set can be described thus: Growth inhibitory potency against NTR-Transfected (nitroreductase) human colon cell line known as WiDr-NTRneo cell line. It is filed as functional, cell-based. The essentials:
as §2

Data set [11] in a line: Partition coefficient (logP). The format is physicochemical. The conditions noted are these: octanol/water; read-out: logP. The essentials: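 Partition measured between n-octanol and water.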
In data set [12] the test system is WiDr. The data set can be described thus: Effective concentration of 10% cell survival for targets in WiDr MCL (multicellular layer) grown from targets. The format is functional, Homo sapiens. The essentials: as §1
The test system of data set [13] is EMT6. As to the kind of experiment: Ratio of growth inhibition of NTR-transfected mouse mammary cell line to that of parental cell line (IC50 (NTR-)/IC50 (NTR+). It is filed as functional. In a few lines:
as §2

Data set [14] concerns WiDr. As to the kind of experiment: Effective concentration of 10% cell survival for targets in WiDr MCL (multicellular layer) cocultures. It is filed as functional, Homo sapiens. In a few lines:
as §1

Data set [15] concerns V79. As to the kind of experiment: Effective concentration of 10% cell survival for activators in V79 MCL (multicellular layer) cocultures. It is filed as functional, Cricetulus griseus. The essentials:
as §3

Data set [16] has as its system V79. The data set can be described thus: Effective concentration of 10% cell survival for targets in V79 MCL (multicellular layer) grown from targets. The format is functional, Cricetulus griseus. In a few lines:
as §3

Data set [17] concerns SK-OV-3. As to the kind of experiment: Growth inhibitory potency against NTR-Transfected (nitroreductase) human ovarian cell line known as SKOV3-NTR neo cell line. The format is functional, cell-based. The essentials: as §2
Data set [18] is described as follows: Solubility in culture medium. The format is physicochemical. In a few lines:
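Solubility limit (mM) determined in cell culture medium.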

Data set [19] relates to Mus musculus. The data set can be described thus: In vivo activity against WiDr-nitroreductase tumors in mice at a dose of 1000 (umol/kg); 0/6. The format is functional.
In data set [20] the test system is Mus musculus. The data set can be described thus: In vivo activity against WiDr-nitroreductase tumors in mice at a dose of 178 (umol/kg); 0/3. The format is functional.
For data set [21], the system named is Mus musculus. The data set can be described thus: In vivo activity against WiDr-nitroreductase tumors in mice at a dose of 178 (umol/kg); 4/7. The format is functional.
Data set [22] has as its system Mus musculus. As to the kind of experiment: In vivo median growth delay against CD-1 nude mice bearing WiDr-nitroreductase tumors at a dose 178 (umol/kg). It is filed as functional.
Data set [23] has as its system Mus musculus. The data set can be described thus: In vivo median growth delay against CD-1 nude mice bearing WiDr-nitroreductase tumors at a dose 300 (umol/kg). It is filed as functional.
In data set [24] the test system is Mus musculus. As to the kind of experiment: In vivo activity against WiDr-nitroreductase tumors in mice at a dose of 300 (umol/kg); 1/7. It is filed as functional.
In data set [25] the test system is Mus musculus. As to the kind of experiment: In vivo activity against WiDr-nitroreductase tumors in mice at a dose of 300 (umol/kg); 0/7. The format is functional.

Each structure is given as a SMILES string. ≈ marks a conversion by molar mass, not a printed value.

For the compound `O=C(NCC(O)CO)c1cc(N2CC2)c([N+](=O)[O-])cc1[N+](=O)[O-]` (stereo not given), the Ac in data set [1] is 28 µM; in data set [15], 26 µM. For the same compound, the Deaths in [2] worked out at 1. Besides, the Ratio in data set [3] is listed as 83.7; in data set [6] it was 49; in [13] it was 86.5. In addition, the IC50 in data set [4] turned out to be 1.1 µM; in data set [7], 0.71 µM; in data set [10], 3.7 µM; in data set [17], 2.3 µM. Besides, the Cures in data set [5] was 2. Also, the figures for the Tc in data set [8] and in [14] were 840 µM and 320 µM, respectively. In [9], this compound gave a Growth delay greater than 86 days. For the same compound, in [11], the logP was -1.04. Further, the T was 540 µM in [12] and 1595 µM in data set [16]. For the same compound, the solubility in [18] was 22000 µM (≈ 7180 µg/mL).
In [2], `O=C(NCC(O)CO)c1cc([N+](=O)[O-])cc([N+](=O)[O-])c1N1CC1` (stereo not given) showed a Deaths of 1. For the same compound, the results for the Ratio in data set [3], in data set [6] and in [13] were 185, 71 and 252, respectively. In addition, the IC50 in data set [4] was determined as 4.4 µM; in data set [7], 6.1 µM; in [10], 12.5 µM; in [17], 7.3 µM. Moreover, in [19], the Cures turned out to be 0. The compound further gave a Growth delay in data set [9] of 8 days. Moreover, in data set [11], the logP is -0.15. The solubility in data set [18] was found to be 2500 µM (≈ 816 µg/mL).
`O=C(NCCN1CCOCC1)c1cc([N+](=O)[O-])cc([N+](=O)[O-])c1N1CC1`: the Ratio in [3] was greater than 72; in data set [6], 32; in data set [13], 177. Moreover, the IC50 in [4] stood at 3.4 µM; in data set [7] it was 7.3 µM; in [10], 18 µM; in data set [17], 11 µM. This compound also had a Cures in [20] of 0. In addition, the logP in data set [11] came to 0.11. The Deaths in data set [21] worked out at 4. Also, the Growth delay in data set [22] was -1 days. In data set [18], this compound returned a solubility of 350 µM (≈ 128 µg/mL).
As to `O=C(NCCN1CCOCC1)c1cc(N2CC2)c([N+](=O)[O-])cc1[N+](=O)[O-]`, the Growth delay in [23] worked out at 35 days. Also, the Ac worked out at 8.5 µM in data set [1] and 11.5 µM in [15]. The compound further registered a Cures in [24] of 1. For the same compound, the results for the Ratio in data set [3], in [6] and in data set [13] were 1100, 183 and 4020, respectively. The IC50 in data set [4] amounted to 0.053 µM; in data set [7], 0.15 µM; in [10], 0.72 µM; in data set [17] it was 0.45 µM. The figures for the Tc in [8] and in [14] were 470 µM and 105 µM, respectively. Moreover, the Deaths in data set [25] was 0. Further, the logP in data set [11] came out at 0.31. Also, the T in data set [12] amounted to 680 µM; in data set [16], 1600 µM. In data set [18], this compound came in with a solubility of 1800 µM (≈ 658 µg/mL).

Broadly, the IC50 is the midpoint of a concentration-inhibition curve. High values mean lower potency, low ones higher potency. In general, logP refers to a log measure of how a compound divides between an organic and an aqueous phase. In general, solubility refers to the dissolved amount per volume that the medium holds.
